Reference: ChEMBL document CHEMBL3098025, “Optimization of potency and pharmacokinetics of tricyclic indole derived inhibitors of HCV NS5B polymerase. Identification of ester prodrugs with improved oral pharmacokinetics” (Bioorg Med Chem, 2014)

How the values were obtained:
[1] = Inhibition of HCV1b NS5B polymerase; set-up: species or system Hepatitis C virus subtype 1b
Hepatitis C virus = assay: Antiviral activity against HCV1b assessed as inhibition of viral replication; format: functional, organism-based, Hepacivirus hominis; conditions: genotype 1b
Outline: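 In the cell-based HCV replicon assay, viral RNA levels were measured. EC50 is the concentration giving a 50% reduction in replicon RNA.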

[2] = AUC (0 to 6 hrs) in Sprague-Dawley rat at 10 mg/kg, po; format: ADME, organism-based; set-up: time < 6 hr, dose 10 mg/kg, route oral; conditions: plasma
Outline: (§1)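 Sprague Dawley rats received esters orally at 10 mg/kg in 0.4% methylcellulose, given as trifluoroacetate salts. Plasma levels of both the intact ester prodrug and the acid metabolite were measured. AUC was integrated over 0–6 h after dosing.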

Cynomolgus monkey [3] = assay: Prodrug conversion in cynomolgus monkey assessed as AUC (0 to 24 hrs) of 4-Fluoro-6-((6-fluoro-1H-benzo[d]imidazol-5-yl)methyl)-8-(2-oxo-1,2-dihydropyridin-3-yl)-6H-furo[2,3-e]indole-7-carboxylic acid level at 3 mg/kg, po; format: ADME, organism-based, Macaca fascicularis; set-up: time < 24 hr, dose 3 mg/kg, route oral; conditions: in vivo
Rattus norvegicus [4] = assay: Prodrug conversion in Sprague-Dawley rat assessed as AUC (0 to 24 hrs) of 4-Fluoro-6-((6-fluoro-1H-benzo[d]imidazol-5-yl)methyl)-8-(2-oxo-1,2-dihydropyridin-3-yl)-6H-furo[2,3-e]indole-7-carboxylic acid level at 10 mg/kg, po; format: ADME, organism-based; set-up: time < 24 hr, dose 10 mg/kg, route oral; conditions: in vivo
Outline: (§2)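 Dimethylaminoethyl ester prodrugs were dosed orally to rats at 10 mg/kg in 0.4% methylcellulose.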

[5] = Oral bioavailability in Sprague-Dawley rat at 3 mg/kg; format: ADME, organism-based; conditions: in vivo
Plasma = assay: Metabolic stability in po dosed Sprague-Dawley rat plasma assessed as glutathione adduct formation; format: ADME, organism-based; conditions: in vivo
Outline: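 Plasma samples from the full rat PK study (oral, 3 mg/kg) were analysed for metabolites, including glutathione adducts.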

Rattus norvegicus [6] = assay: Prodrug conversion in Sprague-Dawley rat assessed as AUC (0 to 24 hrs) of 6-((3-Amino-6-fluoro-1H-indazol-5-yl)methyl)-4-fluoro-8-(2-oxo-1,2-dihydropyridin-3-yl)-6H-furo[2,3-e]indole-7-carboxylic acid level at 10 mg/kg, po; format: ADME, organism-based; set-up: time < 24 hr, dose 10 mg/kg, route oral; conditions: in vivo; outline: as §2
Cynomolgus monkey [7] = assay: Prodrug conversion in cynomolgus monkey assessed as AUC (0 to 24 hrs) of 6-((3-Amino-6-fluoro-1H-indazol-5-yl)methyl)-4-fluoro-8-(2-oxo-1,2-dihydropyridin-3-yl)-6H-furo[2,3-e]indole-7-carboxylic acid level at 3 mg/kg, po; format: ADME, organism-based, Macaca fascicularis; set-up: time < 24 hr, dose 3 mg/kg, route oral; conditions: in vivo
[8] = AUC (0 to 6 hrs) in cynomolgus monkey at 3 mg/kg, po; format: ADME, organism-based, Macaca fascicularis; set-up: time < 6 hr, dose 3 mg/kg, route oral; conditions: plasma
Rattus norvegicus [9] = assay: Prodrug conversion in Sprague-Dawley rat assessed as AUC (0 to 6 hrs) of parent compound level at 10 mg/kg, po; format: ADME, organism-based; set-up: time < 6 hr, dose 10 mg/kg, route oral; conditions: in vivo; outline: as §1
Cynomolgus monkey [10] = assay: Prodrug conversion in cynomolgus monkey assessed as AUC (0 to 24 hrs) of 4-Fluoro-6-((6-methyl-1H-indazol-5-yl)methyl)-8-(2-oxo-1,2-dihydropyridin-3-yl)-6H-furo[2,3-e]indole-7-carboxylic acid level at 3 mg/kg, po; format: ADME, organism-based, Macaca fascicularis; set-up: time < 24 hr, dose 3 mg/kg, route oral; conditions: in vivo
Rattus norvegicus [11] = assay: Prodrug conversion in Sprague-Dawley rat assessed as AUC (0 to 24 hrs) of 4-Fluoro-6-((6-methyl-1H-indazol-5-yl)methyl)-8-(2-oxo-1,2-dihydropyridin-3-yl)-6H-furo[2,3-e]indole-7-carboxylic acid level at 10 mg/kg, po; format: ADME, organism-based; set-up: time < 24 hr, dose 10 mg/kg, route oral; conditions: in vivo; outline: as §2
Rattus norvegicus [12] = assay: Prodrug conversion in Sprague-Dawley rat assessed as AUC (0 to 6 hrs) of 6-((6-Chloro-1H-benzo[d]imidazol-5-yl)methyl)-4-fluoro-8-(2-oxo-1,2-dihydropyridin-3-yl)-6H-furo[2,3-e]indole-7-carboxylic acid level at 10 mg/kg, po; format: ADME, organism-based; set-up: time < 6 hr, dose 10 mg/kg, route oral; conditions: in vivo; outline: as §1
Liver microsome [13] = assay: Drug metabolism in human liver microsomes assessed as formation of 6-(2,5-difluorobenzyl)-2,3-dihydroxy-8-(2-oxo-1,2-dihydropyridin-3-yl)-3,6-dihydro-2H-furo[2,3-e]indole-7-carboxylic acid in presence of water; format: ADME
Liver microsome [14] = assay: Drug metabolism in human liver microsomes assessed as formation of 8-(1H-pyrrol-2-yl)-6H-furo[2,3-e]indole-7-carboxylic acid; format: ADME
Liver microsome [15] = assay: Drug metabolism in human liver microsomes assessed as formation of 2-((R)-2-((S)-4-amino-4-carboxybutanamido)-3-(carboxymethylamino)-3-oxopropylthio)-6-(2,5-difluorobenzyl)-3-hydroxy-8-(2-oxo-1,2-dihydropyridin-3-yl)-3,6-dihydro-2H-furo[2,3-e]indole-7-carboxylic acid in presence of glutathione; format: ADME
Liver microsome [16] = assay: Drug metabolism in human liver microsomes assessed as formation of 6-(2,5-difluorobenzyl)-3-hydroxy-2-(methoxyamino)-8-(2-oxo-1,2-dihydropyridin-3-yl)-3,6-dihydro-2H-furo[2,3-e]indole-7-carboxylic acid in presence of NH2OCH3; format: ADME
Liver microsome [17] = assay: Drug metabolism in human liver microsomes assessed as formation of 3-(2,5-Difluoro-benzyl)-1-(2-oxo-1,2-dihydro-pyridin-3-yl)-5b,6a-dihydro-3H-6,7-dioxa-3-aza-cyclopropa[b]-as-indacene-2-carboxylic acid; format: ADME

Compound `O=C(O)c1c(-c2ccc[nH]c2=O)c2c3occc3c(F)cc2n1Cc1cc2c(=O)cc[nH]c2cc1F` has an IC50 [1] of 3 nM and an EC50 (Hepatitis C virus) of 7 nM.

In the case of `O=C(O)c1c(-c2ccc[nH]c2=O)c2c3occc3c(F)cc2n1Cc1cc2cn[nH]c2cc1Cl`, the IC50 [1] is reported as 3 nM, the AUC(0-t) at 6 h [2] is reported as 5.1 µM·h and the EC50 (Hepatitis C virus) is reported as 5 nM.

`O=C(O)c1c(-c2ccc[nH]c2=O)c2c3occc3cc(F)c2n1Cc1cc(F)ccc1F` showed an IC50 [1] of 17 nM and an EC50 (Hepatitis C virus) of 2600 nM.

For `CN(C)CCOC(=O)c1c(-c2ccc[nH]c2=O)c2c3occc3c(F)cc2n1Cc1cc2[nH]cnc2cc1F.O=C(O)C(F)(F)F`, the AUC (Cynomolgus monkey [3]) was 14.6 µM·h, the AUC (Rattus norvegicus [4]) was 159 µM·h and the EC50 (Hepatitis C virus) was 6 nM.

In the case of `NC(=O)c1ccc(F)c(Cn2c(C(=O)O)c(-c3ccc[nH]c3=O)c3c4occc4c(F)cc32)c1`, the bioavailability [5] is reported as 1.5%, the IC50 [1] is reported as 4 nM and the Stability (Plasma) is reported as “Stable”. It also gave an AUC(0-t) at 6 h [2] of 1.7 µM·h and an EC50 (Hepatitis C virus) of 15 nM.

Compound `CN(C)CCOC(=O)c1c(-c2ccc[nH]c2=O)c2c3occc3c(F)cc2n1Cc1cc2c(N)n[nH]c2cc1F.O=C(O)C(F)(F)F` has an AUC (Rattus norvegicus [6]) of 118 µM·h, an AUC (Cynomolgus monkey [7]) of 4.2 µM·h and an EC50 (Hepatitis C virus) of 4 nM.

Work on `Nc1cc(Cn2c(C(=O)O)c(-c3ccc[nH]c3=O)c3c4occc4c(F)cc32)c2ccccc2n1` yielded an IC50 [1] of 4 nM, an AUC(0-t) at 6 h [2] of 24 µM·h and an AUC(0-t) at 6 h [8] of 0.4 µM·h. For the same compound, the EC50 (Hepatitis C virus) was 6 nM.

For `Nc1n[nH]c2cc(Cn3c(C(=O)O)c(-c4ccc[nH]c4=O)c4c5occc5c(F)cc43)c(F)cc12`, the IC50 [1] was 5 nM, the AUC(0-t) at 6 h [2] was 3.6 µM·h and the EC50 (Hepatitis C virus) was 12 nM.

`CCOC(=O)c1c(-c2ccc[nH]c2=O)c2c3occc3c(F)cc2n1Cc1cc2[nH]cnc2cc1Cl` showed an AUC (Rattus norvegicus [9]) of 0.1 µM·h.

`Cc1cc2[nH]ncc2cc1Cn1c(C(=O)OCCN(C)C)c(-c2ccc[nH]c2=O)c2c3occc3c(F)cc21.O=C(O)C(F)(F)F` showed an AUC (Cynomolgus monkey [10]) of 10.7 µM·h, an AUC (Rattus norvegicus [11]) of 79 µM·h and an EC50 (Hepatitis C virus) of 2 nM.

Work on `O=C([O-])c1c(-c2ccc[nH]c2=O)c2c3occc3c(F)cc2n1Cc1cc2[nH]cnc2cc1Cl.[Na+]` yielded an AUC (Rattus norvegicus [12]) of 2.1 µM·h.

For `CC(CN(C)C)OC(=O)c1c(-c2ccc[nH]c2=O)c2c3occc3c(F)cc2n1Cc1cc2[nH]cnc2cc1Cl.O=C(O)C(F)(F)F` (stereo unspecified), the AUC (Rattus norvegicus [9]) was 0.8 µM·h and the AUC (Rattus norvegicus [12]) was 32.6 µM·h.

`O=C(O)C(F)(F)F.O=C(OCCN1CCOCC1)c1c(-c2ccc[nH]c2=O)c2c3occc3c(F)cc2n1Cc1cc2[nH]cnc2cc1Cl` gave an AUC (Rattus norvegicus [9]) of 0.2 µM·h and an AUC (Rattus norvegicus [12]) of 5.5 µM·h.

With `O=C(O)c1c(-c2ccc[nH]c2=O)c2c3occc3ccc2n1Cc1cc(F)ccc1F` the Drug metabolism (Liver microsome [13]) was “Active”, the IC50 [1] was 31 nM and the Drug metabolism (Liver microsome [14]) was “Active”. For the same compound, the Drug metabolism (Liver microsome [15]) was “Active”, the Drug metabolism (Liver microsome [16]) was “Active” and the Drug metabolism (Liver microsome [17]) was “Active”. For the same compound, the EC50 (Hepatitis C virus) was 160 nM.
